# Screening data: PubChem BioAssay, several laboratories
# In the library only some 2.5% were active in any assay of this set; here they are far more common.
# UHRF1 binding = UHRF1 methyl-DNA binding inhibition. Q96T88. UHRF1 binding to methylated oligo, TR-FRET. inhibition, % at 4.4 µM. 370,000 compounds, 0.75% hits. AID 687016; in the data active means inhibition above about 21%;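 further: UHRF1 SRA domain binding a hemimethylated CpG hairpin DNA probe; 0% = median of test compound wells and 100% = reference inhibitor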
# DNMT1 block = DNMT1 (human) enzyme inhibition; 360,000 compounds, 0.83% hits; inhibition (reported as % activation of signal), % at 10 µM; DNMT1 molecular beacon, Hinp1I cleavage, fluorescence; in the data active means inhibition above about 50%
# SUMO1-SIM PPI = modulators of human SUMO1-mediated protein-protein interactions | inhibition, % at 20 µM | AID 602429 | 360,000 compounds, 0.33% hits | P63165 | SUMO1 binding to a labelled peptide, TR-FRET, 1 h
# MBD2 inh = MBD2-methylated oligo binding inhibition; Q9UBB5; TR-FRET, MBD2 binding to methylated oligonucleotide; inhibition, % at 4.4 µM; 370,000 compounds, 0.31% hits; AID 686964; in the data active means inhibition above about 13%
# Target sequence (Q9UBB5 whole entry, looked up): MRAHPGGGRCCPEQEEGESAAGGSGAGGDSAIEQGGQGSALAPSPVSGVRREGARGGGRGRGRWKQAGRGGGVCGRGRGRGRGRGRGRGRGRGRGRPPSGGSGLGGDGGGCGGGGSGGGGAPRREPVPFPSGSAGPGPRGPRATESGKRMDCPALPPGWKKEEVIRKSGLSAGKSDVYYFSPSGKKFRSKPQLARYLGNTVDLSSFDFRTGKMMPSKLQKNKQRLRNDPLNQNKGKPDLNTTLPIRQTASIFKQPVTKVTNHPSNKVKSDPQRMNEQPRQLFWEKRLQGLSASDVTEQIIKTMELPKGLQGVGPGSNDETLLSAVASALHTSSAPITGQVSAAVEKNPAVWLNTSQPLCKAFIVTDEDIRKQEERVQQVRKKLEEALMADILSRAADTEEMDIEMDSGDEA
# Pemphigus Ab inh = inhibitors of pemphigus antibody binding to human desmoglein-3. 310,000 compounds, 0.48% hits. P32926. binding (percent of control), % at 10 µM. DSG3-coupled beads, scFv-anti-DSG3-GFP binding, flow cytometry; stronger effect = lower value. AID 588358;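 active means binding more than 3 SD below its plate's average and above zero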
# HCV NS3 hel inh = HCV NS3 helicase inhibition | NS3 helicase DNA unwinding, Cy5 molecular beacon fluorescence | 290,000 compounds, 0.56% hits | AID 1800 | inhibition, % at 10.9 µM;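 active means inhibition above the mean of all tested compounds plus 3 SD, set per campaign, cut at about 35% in these data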;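 further: 0% = DMSO wells and 100% = thioflavine S control wells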
#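 System: Hepatitis C virus NS3 helicase domain fragment enzyme | Reagent: Annealed dual-labelled DNA beacon duplex, ATP-started | Compound dosing: 10.9 µM single point, 0.8% DMSO | Incubation: 1 h reaction at 25 °C, ATP-initiated | Technique: Cy5 fluorescence | Evaluation: Percent inhibition from t60/t0 fluorescence ratio | Benchmarks: Low DMSO, high thioflavine S at 110 µM | Replication: Singlicate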
# NS3 hel confirm = confirmation of Hepatitis C virus NS3 helicase inhibitors | AID 1943 | NS3 helicase DNA unwinding, Cy5 molecular beacon fluorescence | inhibition, % at 10.9 µM | 1,600 compounds, 31% hits | shares compounds with HCV NS3 hel inh;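 active means inhibition above the mean of all tested compounds plus 3 SD, cutoff set per campaign, cut at about 36% in these data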
# DNA FID counter = displaces DNA intercalator in HCV helicase counter-screen | 1,600 compounds, 4% hits | DNA fluorescent intercalator displacement, fluorescence | shares compounds with HCV NS3 hel inh | inhibition, % at 7.9 µM;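 further: 0% = vehicle and 100% = reference compound; higher means more displacement of ethidium bromide from the DNA hairpin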
# * hit, by the source's call; ? = inconclusive; nt = no result shown. Unless noted, no stated cut-off is given here; in the data, active means inhibition above about 37%; inactive means the rest.
SMILES,UHRF1 binding,DNMT1 block,SUMO1-SIM PPI,MBD2 inh,Pemphigus Ab inh,HCV NS3 hel inh,NS3 hel confirm,DNA FID counter
CC(C)N1C(=O)CC(Nc2ccc(N3CCOCC3)cc2)C1=O (stereo not drawn),-5,-12,-11,-5,nt,39*,-2,-5
COc1ccc(-n2c(Cc3cccn3C)nnc2SCC(=O)Nc2ccc(F)cc2)cc1,1,-2,7,-1,110,8,nt,nt
O=C(O)CC(NCc1ccco1)C(=O)OCCCl (stereo not drawn),5,4,4,-2,105,5,nt,nt
CCOC(=O)C1=C(COC(=O)/C=C/c2ccc(OC)cc2)NC(=O)NC1C (stereo not drawn),0,3,-23,7,?,nt,nt,nt
N#CC1=C(S)N(c2ccccc2)C(c2ccc(-c3cccc(Cl)c3)o2)NC1=O (stereo not drawn),0,-19,-3,4,103,36*,60*,2
CCS(=O)(=O)C1=NN2C(=N)/C(=C\c3ccc(OCCOc4cccc(OC)c4)c(OC)c3)C(=O)N=C2S1,0,0,7,-4,105,46*,63*,13
Cc1ccc(S(=O)(=O)N(Cc2ccc(Cl)cc2)c2ccccc2C(=O)O)cc1,-1,2,6,-1,107,36*,41*,-24
O=C(O)c1ccc(N/N=C/c2ccc(-c3ccc(Cl)cc3Cl)o2)cc1,0,0,31,2,93,36*,53*,17
Cc1cc(C(=O)N/N=C/c2c[nH]c3ccccc23)cs1,2,0,-4,5,nt,-5,nt,nt
O=C(C1=C(O)C(=O)N(Cc2ccco2)C1c1cccc(Cl)c1)c1ccco1 (stereo not drawn),-4,-1,-7,-8,96,48*,16,1
CC(=O)N1Cc2ccccc2CC1C(=O)OCC(=O)c1c(N)n(C)c(=O)n(C)c1=O (stereo not drawn),1,1,6,-6,101,nt,nt,nt
CC(=O)N1C=Cc2c(c(C)c3c([nH]c4ccccc43)c2C)C1,nt,nt,nt,nt,nt,39*,23,35
Cc1ccccc1NC(=S)NCCSc1ccc(Cl)cc1,4,-1,0,1,nt,78*,6,-1
Cc1cnn(-c2cc(N/N=C/c3ccccc3)ncn2)c1,nt,8,-1,nt,100,-8,nt,nt
CCOc1ccc2[nH]c(=O)c(CN(Cc3nnnn3Cc3ccco3)C3CCCCC3)cc2c1,0,14,14,4,?,65*,-11,-23
N=c1c(S(=O)(=O)c2ccccc2)cc2c(=O)n3ccccc3nc2n1Cc1ccco1,-2,3,4,-5,nt,37*,-4,26
CC1CCc2c(sc(/N=C/c3cccnc3)c2C(N)=O)C1 (stereo not drawn),-3,-3,-21,0,115,5,nt,nt
COCCN1C(=O)c2ccccc2C1c1nnnn1C(C)C (stereo not drawn),0,nt,5,-1,nt,nt,nt,nt
Cc1ccc(S(=O)(=O)NCC(=O)OCC(=O)Nc2cccc(S(=O)(=O)NC3=NCCCCC3)c2)cc1C,2,-1,-1,3,98,-6,nt,nt
Cc1ccc(S(=O)(=O)NC(=O)c2cc(C)n(CCCN3CCOCC3)c2C)cc1,0,0,8,-3,102,4,nt,nt
O=C(N/N=C/c1cccn1-c1ccc([N+](=O)[O-])cc1)c1cccnc1,1,-4,-32,4,99,65*,1,-3
Cc1ccc(C(=O)CCC(=O)OCC(=O)Nc2ccc3[nH]c(=O)[nH]c3c2)cc1,0,4,25,1,95,nt,nt,nt
CCOC(=O)c1cnc2c(ccc3ccccc32)c1NCCN(C)C,3,25,7,8,107,36*,7,75*
O=C(O)c1nn(Cc2csc(-c3ccccc3)n2)c(=O)c2ccccc12,2,1,0,3,110,48*,8,-23
